Measurements taken from ChEMBL document CHEMBL1123812, “Pyrroloisoquinoline antidepressants. 2. In-depth exploration of structure-activity relationships” (J Med Chem, 1987).
Activity calls are given as the source filed them.

Columns and labels:
Mus musculus [1] = organism: Mus musculus; assay: Antagonism of tetrabenazine (TBZ)-induced depression in mice measured for ptosis; type: functional
How it was run: (§1)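 Nonfasted male Swiss Webster mice, 18–24 g, ten per dose level and in saline controls. Test compound given ip 30 min before tetrabenazine 32 mg/kg ip; dose expressed as free base. Motor activity and ptosis scored. Control response ≤90% corrected by Abbott's formula.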

Mus musculus [2] = organism: Mus musculus; assay: Antagonism of tetrabenazine (TBZ)-induced depression measured in mice by motor activity; type: functional; how it was run: as §1
Mus musculus [3] = organism: Mus musculus; assay: Gross behavioral effects ascertained in mice; W indicates weak stimulant or depressant activity of little significance.; type: functional, organism-based
How it was run: (§2)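 Male Swiss Webster mice, 18–24 g, three per dose, given ip doses of 1, 3, 10, 30, 100 and 300 mg/kg. Observed for gross behavior and held for 4 days. Scored as weak (W), stimulant (S), depressant (D) or convulsant (C).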

Rattus norvegicus [4] = organism: Rattus norvegicus; assay: Ability to inhibit the uptake of tritiated dopamine (DA) 1 uM concentration; type: functional
How it was run: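 Rat brain synaptosomal [3H]dopamine uptake: striatal P2 fraction, test compound at 1.00 μM. Preincubated at 37 °C, then 50–300 nM [3H]DA for 3 min. Blanks on ice. Filtration and scintillation counting; percent inhibition of control uptake.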

[5] = molecular target: Norepinephrine transporter (Rattus norvegicus) (UniProt Q9WTR4); assay: Ability to inhibit the uptake of [3H]norepinephrine (NE) 0.1 uM concentration at rat brain synaptosomes; type: functional, subcellular
Norepinephrine transporter (Rattus norvegicus), sequence (Q9WTR4 as listed by the source): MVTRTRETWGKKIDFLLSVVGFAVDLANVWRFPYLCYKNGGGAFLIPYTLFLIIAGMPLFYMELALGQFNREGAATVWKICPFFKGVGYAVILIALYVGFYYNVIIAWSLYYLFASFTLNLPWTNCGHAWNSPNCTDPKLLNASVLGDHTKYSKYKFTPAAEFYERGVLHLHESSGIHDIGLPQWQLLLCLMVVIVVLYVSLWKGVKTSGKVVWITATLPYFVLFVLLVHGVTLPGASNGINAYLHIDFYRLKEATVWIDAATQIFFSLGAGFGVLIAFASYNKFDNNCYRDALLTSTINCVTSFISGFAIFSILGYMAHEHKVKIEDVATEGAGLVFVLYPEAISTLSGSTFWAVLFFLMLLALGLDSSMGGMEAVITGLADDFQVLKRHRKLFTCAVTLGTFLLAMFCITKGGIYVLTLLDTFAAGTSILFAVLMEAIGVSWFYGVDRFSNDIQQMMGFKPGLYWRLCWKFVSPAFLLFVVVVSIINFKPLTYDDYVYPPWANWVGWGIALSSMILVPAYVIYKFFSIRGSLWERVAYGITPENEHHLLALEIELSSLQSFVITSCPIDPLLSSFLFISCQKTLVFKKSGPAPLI
How it was run: (§3)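 Male Wistar rat brain synaptosomes (P2 fraction): hypothalamus for NE, striatum for DA, cerebral cortex for 5-HT. Buffer is Tris- or HEPES-buffered salt medium with glucose, ascorbate and nialamide, pH 7.4 at 37 °C. Preincubated 10 min at 37 °C with compound. Uptake started with [3H]NE 100–300 nM, [3H]DA 50–300 nM or [3H]5-HT 100–200 nM, incubated 3 min (DA) or 6–10 min (NE, 5-HT). Blanks held on ice. Filtered, counted by scintillation.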

[6] = molecular target: Sodium-dependent serotonin transporter (Rattus norvegicus) (UniProt P31652); assay: Ability to inhibit the uptake of [3H]- serotonin(5-HT) 0.1 uM concentration at rat brain synaptosomes; type: functional, subcellular; how it was run: as §3
Sodium-dependent serotonin transporter (Rattus norvegicus), sequence (P31652 whole entry): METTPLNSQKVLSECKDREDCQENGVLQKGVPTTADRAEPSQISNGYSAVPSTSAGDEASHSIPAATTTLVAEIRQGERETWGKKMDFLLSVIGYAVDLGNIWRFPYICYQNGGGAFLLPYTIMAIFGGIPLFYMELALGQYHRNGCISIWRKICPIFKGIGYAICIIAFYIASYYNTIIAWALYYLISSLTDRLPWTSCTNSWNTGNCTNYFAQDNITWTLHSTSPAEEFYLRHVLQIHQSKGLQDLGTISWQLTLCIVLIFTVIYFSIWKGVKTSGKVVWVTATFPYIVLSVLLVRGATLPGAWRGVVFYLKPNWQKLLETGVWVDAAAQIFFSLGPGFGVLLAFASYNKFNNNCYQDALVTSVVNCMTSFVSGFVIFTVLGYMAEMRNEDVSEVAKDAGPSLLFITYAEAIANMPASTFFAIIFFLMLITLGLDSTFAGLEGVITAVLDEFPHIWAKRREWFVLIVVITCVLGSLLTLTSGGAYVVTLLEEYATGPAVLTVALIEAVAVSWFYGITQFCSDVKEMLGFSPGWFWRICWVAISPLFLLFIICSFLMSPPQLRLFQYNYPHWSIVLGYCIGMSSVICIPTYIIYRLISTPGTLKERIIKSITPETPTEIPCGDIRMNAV

[7] = molecular target: Serotonin 2 (5-HT2) receptor (Rattus norvegicus, UniProt P30994+P08909+P14842); assay: Binding affinity towards 5-hydroxytryptamine 2 receptor; type: protein assay
[8] = molecular target: D(1A) dopamine receptor (Rattus norvegicus) (UniProt P18901); assay: Binding affinity towards Dopamine receptor D1 at 1.0 uM concentration
D(1A) dopamine receptor (Rattus norvegicus), sequence (P18901 whole entry): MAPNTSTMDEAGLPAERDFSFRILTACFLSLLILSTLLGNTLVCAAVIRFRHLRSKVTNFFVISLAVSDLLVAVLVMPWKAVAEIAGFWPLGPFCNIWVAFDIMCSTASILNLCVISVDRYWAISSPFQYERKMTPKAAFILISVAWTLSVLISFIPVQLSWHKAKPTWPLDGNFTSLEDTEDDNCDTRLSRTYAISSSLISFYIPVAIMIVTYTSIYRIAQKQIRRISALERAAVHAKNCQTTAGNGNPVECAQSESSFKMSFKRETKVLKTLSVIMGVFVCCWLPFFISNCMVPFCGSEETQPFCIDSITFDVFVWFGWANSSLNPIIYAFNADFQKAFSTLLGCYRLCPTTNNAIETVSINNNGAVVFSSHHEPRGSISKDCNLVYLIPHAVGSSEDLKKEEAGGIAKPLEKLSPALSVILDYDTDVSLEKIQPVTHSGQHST
How it was run: (§4)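 Rat brain crude synaptic membranes in 20 mM NaHEPES pH 7.5. Ligands: α1 cortex […] 0.4 nM, nonspecific with (-)-NE 100 μM, 30 min at 25 °C. […] D2 striatum [3H]spiperone 0.05 nM with (+)-butaclamol 1 μM, 45 min at 37 °C. S1 cortex [3H]5-HT 1 nM plus glutathione and MgCl2, with 5-HT 10 μM, 20 min at 37 °C. […] Samples filtered on GF/B and counted.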

[9] = molecular target: D(2) dopamine receptor (Rattus norvegicus) (UniProt P61169); assay: Binding affinity towards dopamine receptor D2 at 1.0 uM concentration; how it was run: as §4
D(2) dopamine receptor (Rattus norvegicus), sequence (P61169 whole entry): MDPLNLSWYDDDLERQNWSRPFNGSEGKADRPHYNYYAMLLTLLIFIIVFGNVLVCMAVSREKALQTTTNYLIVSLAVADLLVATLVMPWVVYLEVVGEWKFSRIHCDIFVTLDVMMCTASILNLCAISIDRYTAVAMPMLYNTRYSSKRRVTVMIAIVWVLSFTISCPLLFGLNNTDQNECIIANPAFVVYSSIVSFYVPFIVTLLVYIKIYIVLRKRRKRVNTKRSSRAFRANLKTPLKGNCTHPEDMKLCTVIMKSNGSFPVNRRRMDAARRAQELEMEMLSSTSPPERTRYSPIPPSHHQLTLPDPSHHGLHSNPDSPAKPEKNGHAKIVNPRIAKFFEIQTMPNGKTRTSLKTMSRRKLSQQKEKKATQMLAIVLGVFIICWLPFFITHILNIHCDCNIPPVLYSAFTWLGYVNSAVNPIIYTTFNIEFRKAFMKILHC

[10] = molecular target: Serotonin 1 (5-HT1) receptor (Rattus norvegicus) (UniProt P28564+P30940+P19327+P28565); assay: Binding affinity towards serotonin S1 receptor at 1.0 uM; type: protein assay; how it was run: as §4
[11] = molecular target: Sodium-dependent dopamine transporter (Rattus norvegicus, UniProt P23977); assay: Inhibition of the uptake of tritiated dopamine (DA) in rat synaptosomes; type: subcellular, Brain
Sodium-dependent dopamine transporter, sequence (P23977 whole entry): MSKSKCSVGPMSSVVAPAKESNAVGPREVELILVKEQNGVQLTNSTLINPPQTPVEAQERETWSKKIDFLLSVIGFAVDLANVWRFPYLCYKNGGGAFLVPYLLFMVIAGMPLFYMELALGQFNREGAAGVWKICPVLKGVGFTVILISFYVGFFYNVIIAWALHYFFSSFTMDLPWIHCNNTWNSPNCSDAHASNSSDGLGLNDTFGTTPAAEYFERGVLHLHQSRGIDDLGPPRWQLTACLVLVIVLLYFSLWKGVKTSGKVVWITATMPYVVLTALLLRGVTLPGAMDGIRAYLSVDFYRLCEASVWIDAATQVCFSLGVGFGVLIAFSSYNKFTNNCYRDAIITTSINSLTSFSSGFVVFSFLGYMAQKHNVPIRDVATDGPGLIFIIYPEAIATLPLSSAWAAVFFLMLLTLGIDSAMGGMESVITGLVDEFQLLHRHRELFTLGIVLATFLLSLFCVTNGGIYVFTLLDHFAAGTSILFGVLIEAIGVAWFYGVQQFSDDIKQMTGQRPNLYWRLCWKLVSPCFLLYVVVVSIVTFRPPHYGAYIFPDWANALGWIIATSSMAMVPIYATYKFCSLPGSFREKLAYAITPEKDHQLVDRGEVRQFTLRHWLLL

[12] = molecular target: Norepinephrine transporter (Rattus norvegicus, UniProt Q9WTR4); assay: Inhibition of uptake of tritiated norepinephrine (NE) in rat synaptosomes; type: subcellular, Brain
Norepinephrine transporter, sequence (Q9WTR4 whole entry): as the sequence (Q9WTR4 as listed by the source) above

[13] = molecular target: Adrenergic receptor alpha-1 (Rattus norvegicus) (UniProt P15823+P23944+P43140); assay: Binding affinity towards alpha-1 adrenergic receptor at 1.0 uM concentration; type: protein assay; how it was run: as §4
[14] = molecular target: Serotonin 1 (5-HT1) receptor (Rattus norvegicus, UniProt P28564+P30940+P19327+P28565); assay: Binding affinity towards serotonin S1 receptor; type: protein assay; how it was run: as §4
[15] = molecular target: T1, Adrenergic receptor alpha-1 (Rattus norvegicus, UniProt P15823+P23944+P43140); assay: Binding affinity towards alpha-1 adrenergic receptor; type: protein assay
T1 sequence (P15823 whole entry): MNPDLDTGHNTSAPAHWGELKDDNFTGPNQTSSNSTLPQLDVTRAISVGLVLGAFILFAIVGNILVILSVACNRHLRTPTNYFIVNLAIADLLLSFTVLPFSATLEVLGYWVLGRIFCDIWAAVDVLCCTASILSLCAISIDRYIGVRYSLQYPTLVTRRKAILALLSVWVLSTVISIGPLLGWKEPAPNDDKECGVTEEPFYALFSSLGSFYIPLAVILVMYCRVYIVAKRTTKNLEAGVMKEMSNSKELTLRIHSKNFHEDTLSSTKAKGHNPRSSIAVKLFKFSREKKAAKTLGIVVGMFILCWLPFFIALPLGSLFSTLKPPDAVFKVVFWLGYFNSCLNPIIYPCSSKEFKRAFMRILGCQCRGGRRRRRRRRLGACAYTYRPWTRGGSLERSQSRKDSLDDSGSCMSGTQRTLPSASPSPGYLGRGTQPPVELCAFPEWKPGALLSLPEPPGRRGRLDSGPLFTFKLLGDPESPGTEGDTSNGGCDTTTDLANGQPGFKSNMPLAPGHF
T1 sequence (P23944 whole entry): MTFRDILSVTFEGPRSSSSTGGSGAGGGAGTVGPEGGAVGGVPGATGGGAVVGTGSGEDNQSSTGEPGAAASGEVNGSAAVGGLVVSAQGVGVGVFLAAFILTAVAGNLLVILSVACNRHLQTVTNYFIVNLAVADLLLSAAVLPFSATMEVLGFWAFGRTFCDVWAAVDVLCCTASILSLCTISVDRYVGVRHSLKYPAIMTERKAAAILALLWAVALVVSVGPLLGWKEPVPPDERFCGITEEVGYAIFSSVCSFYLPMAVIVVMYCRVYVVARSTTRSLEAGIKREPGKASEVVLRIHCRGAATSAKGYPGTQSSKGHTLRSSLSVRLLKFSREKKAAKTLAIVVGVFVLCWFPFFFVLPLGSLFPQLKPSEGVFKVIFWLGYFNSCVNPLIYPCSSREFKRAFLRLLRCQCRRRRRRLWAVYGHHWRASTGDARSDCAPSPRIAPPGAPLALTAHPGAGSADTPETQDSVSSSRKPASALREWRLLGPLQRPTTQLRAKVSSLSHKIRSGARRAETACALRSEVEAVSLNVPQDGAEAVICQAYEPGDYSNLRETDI
T1 sequence (P43140 whole entry): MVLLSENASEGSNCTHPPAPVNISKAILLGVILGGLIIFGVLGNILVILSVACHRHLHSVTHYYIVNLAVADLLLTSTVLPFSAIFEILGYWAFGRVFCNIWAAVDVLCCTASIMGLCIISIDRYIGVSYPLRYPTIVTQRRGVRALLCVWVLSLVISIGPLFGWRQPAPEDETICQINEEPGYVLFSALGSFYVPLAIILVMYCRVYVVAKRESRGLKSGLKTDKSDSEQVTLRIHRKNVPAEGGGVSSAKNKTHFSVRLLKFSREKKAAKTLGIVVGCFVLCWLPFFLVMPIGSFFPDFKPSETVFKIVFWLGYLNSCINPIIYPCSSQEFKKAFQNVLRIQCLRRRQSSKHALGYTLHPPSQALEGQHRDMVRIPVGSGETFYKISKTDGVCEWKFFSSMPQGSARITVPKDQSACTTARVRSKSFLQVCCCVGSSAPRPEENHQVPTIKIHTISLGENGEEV

D(1A) dopamine receptor = D(1A) dopamine receptor (Rattus norvegicus, UniProt P18901); assay: Binding affinity towards Dopamine receptor D1
D(1A) dopamine receptor, sequence (P18901 whole entry): as the sequence (P18901 whole entry) above

Rattus norvegicus [16] = organism: Rattus norvegicus; assay: Ability to inhibit the uptake of tritiated norepinephrine (NE) at 0.1 uM concentration; type: functional; how it was run: as §3
[17] = molecular target: Sodium-dependent serotonin transporter (Rattus norvegicus) (UniProt P31652); assay: Inhibition of tritiated serotonin(5-HT) uptake at 0.1 uM concentration; type: functional; how it was run: as §3
[18] = molecular target: Sodium-dependent dopamine transporter (Rattus norvegicus) (UniProt P23977); assay: Inhibition of tritiated dopamine (DA) uptake at 0.1 uM concentration; type: functional; how it was run: as §3
Sodium-dependent dopamine transporter (Rattus norvegicus), sequence (P23977 whole entry): as the sequence (P23977 whole entry) above

Mus musculus [19] = assay: Ability to antagonise intraperitoneal dose; inactive (<10% antagonism) at 30 mg/kg is represented as I-30.; type: functional, organism-based; parameters: dose 30 mg/kg; how it was run: as §1
Mus musculus [20] = assay: Ability to antagonise intraperitoneal dose; inactive (<10% antagonism) at 30 mgjkg is represented as I-30.; type: functional, organism-based; how it was run: as §1
Mus musculus [21] = organism: Mus musculus; assay: Gross behavioral effects ascertained in mice; C indicates overt convulsant; type: functional, organism-based; how it was run: as §2
D(2) dopamine receptor = D(2) dopamine receptor (Rattus norvegicus, UniProt P61169); assay: Binding affinity towards Dopamine receptor D2
D(2) dopamine receptor, sequence (P61169 whole entry): as the sequence (P61169 whole entry) above

Mus musculus [22] = organism: Mus musculus; assay: Gross behavioral effects ascertained in mice; S indicates significant stimulant properties.; type: functional, organism-based; how it was run: as §2
[23] = molecular target: Muscarinic acetylcholine receptor (Rattus norvegicus) (UniProt P08482+P08483+P08485+P08911+P10980); assay: Binding affinity towards Muscarinic acetylcholine receptor at 1.0 uM concentration; type: protein assay
[24] = molecular target: Adrenergic receptor alpha-2 (Rattus norvegicus) (UniProt P22086+P19328+P22909); assay: Binding affinity towards alpha-2 adrenergic receptor at 1.0 uM concentration; type: protein assay

## Br.C[C@@]1(c2ccccc2)CN2CCC[C@H]2c2ccccc21
Mus musculus [1]; Mus musculus, read-out: ED50
  ED50: 16.2 mg/kg
Mus musculus [2]; Mus musculus, read-out: ED50
  ED50: 22.5 mg/kg
Mus musculus [3]
  behavior: Weak
Rattus norvegicus [4]
  Inhibition: 50%
[5]
  inhibition: 19%
[6]
  inhibition: 14%

## COc1ccc2c(c1)CN(C)CC2c1ccc(Cl)c(Cl)c1 (configuration not stated) [DICLOFENSINE]
[7]
  Ki: 37 nM
[8]
  inhibition: 38%
[9]
  inhibition: 27%
[10]
  inhibition: 33%
[11]
  Ki: 10.9 nM
[12]
  Ki: 8.8 nM
[13]
  inhibition: -6%

## CSc1ccc([C@@H]2CN3CCC[C@@H]3c3ccccc32)cc1 (stereo in doubt; (-)-48b)
[7]
  Ki: 939 nM
[14]
  Ki: 775 nM
[15]
  Ki: 213 nM

## Br.Oc1cc2c(cc1O)[C@@H]1CCCN1C[C@H]2c1ccccc1
D(1A) dopamine receptor
  Ki: 64 nM
[9]
  inhibition: 19%
Mus musculus [1]; Mus musculus, read-out: ED50
  ED50: > 60 mg/kg
Mus musculus [2]; Mus musculus, read-out: ED50
  ED50: > 60 mg/kg
Mus musculus [3]
  behavior: Partial stimulant
Rattus norvegicus [16]
  Inhibition: 35%
[17]
  inhibition: 0%
[18]
  inhibition: 22%

## C[C@@]12CCCN1C[C@@H](c1ccccc1)c1ccccc12
Mus musculus [19]
  ED50: inactive
Mus musculus [20]
  ED50: inactive
Rattus norvegicus [4]
  Inhibition: 25%
[5]
  inhibition: 2%
[6]
  inhibition: 23%
Mus musculus [21]
  behavior: Overt convulsant

## Br.Clc1ccccc1[C@@H]1CN2CCC[C@@H]2c2ccccc21 (stereo in doubt; 24b)
D(2) dopamine receptor
  Ki: 415 nM
Mus musculus [1]
  ED50: 0.44 mg/kg
Mus musculus [2]
  ED50: 1.6 mg/kg
[14]
  Ki: 1680 nM
[11]
  Ki: 35.9 nM
[15]
  Ki: 163 nM

## Br.Clc1ccccc1[C@@H]1CN2CCC[C@@H]2c2ccccc21 (stereo in doubt; (-)-24b)
[14]
  Ki: 2700 nM
[11]
  Ki: 775 nM
[15]
  Ki: 620 nM

## CSc1ccc([C@@H]2CN3CCC[C@@H]3c3ccccc32)cc1 (stereo in doubt; (+)-48b)
[7]
  Ki: 142 nM
D(2) dopamine receptor
  Ki: 1030 nM
[15]
  Ki: 274 nM

## Br.Oc1ccc([C@@H]2CN3CCC[C@@H]3c3ccccc32)cc1O
D(1A) dopamine receptor
  Ki: > 1000 nM
[9]
  inhibition: 5%
Mus musculus [1]; Mus musculus, read-out: ED50
  ED50: 0.11 mg/kg
Mus musculus [2]; Mus musculus, read-out: ED50
  ED50: 0.19 mg/kg
Mus musculus [22]
  behavior: Stimulant
[23]
  inhibition: 0%
[11]
  Ki: 10.1 nM
[12]
  Ki: 0.81 nM
[15]
  Ki: 675 nM
[24]
  inhibition: 26%
